Laboratory results as given in ChEMBL document CHEMBL1148399, “Total synthesis and antitubulin activity of c10 analogues of cryptophycin-24” (2004).
pEC50: −log10 of the molar value.

What was measured:
Assay type in all cases: functional
[1] = target: Tubulin alpha chain (Sus scrofa) (UniProt P02550); assay: In vitro effective concentration required to reduce the amount of microtubules assembly by tubulin assay
Summary of the method: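 Tubulin at 1.5 mg/mL was incubated with varying compound concentrations for 15 min at 37 °C in PEM buffer, pH 6.9 (0.1 M PIPES, 1 mM EGTA, 1 mM MgSO4), with 0.5 mM GTP and 8% DMSO. Microtubules were pelleted by centrifugation for 4 min at 37 °C and 50 000 rpm. Supernatant protein was measured by Bradford, and pellet protein derived from it. ED50 is the concentration reducing microtubules by 50%.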

NCI/ADR-RES = assay: In vitro cytotoxicity against human MCF-7/Adr breast cancer cell line; details: read-out: ED50 (the source's name)
Summary of the method: (§1)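 About 2000 cells/well plated in Dulbecco's MEM/F12 with 10% fetal calf serum. At 24 h the medium was replaced with fresh medium holding varying compound concentrations. After 72 h, proliferation was read by sulforhodamine B staining. ED50 is the concentration reducing cell proliferation by 50%.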

MCF7 = assay: In vitro cytotoxicity against human MCF-7 cell line; details: read-out: ED50 (the source's name); summary of the method: as §1
CCRF-CEM = assay: In vitro cytotoxicity against human CEM cell line; details: read-out: ED50 (the source's name)
KB = assay: In vitro cytotoxicity against human KB cancer cell line; details: read-out: ED50 (the source's name)

Chain of Tubulin alpha chain (Sus scrofa) (P02550 whole entry, looked up): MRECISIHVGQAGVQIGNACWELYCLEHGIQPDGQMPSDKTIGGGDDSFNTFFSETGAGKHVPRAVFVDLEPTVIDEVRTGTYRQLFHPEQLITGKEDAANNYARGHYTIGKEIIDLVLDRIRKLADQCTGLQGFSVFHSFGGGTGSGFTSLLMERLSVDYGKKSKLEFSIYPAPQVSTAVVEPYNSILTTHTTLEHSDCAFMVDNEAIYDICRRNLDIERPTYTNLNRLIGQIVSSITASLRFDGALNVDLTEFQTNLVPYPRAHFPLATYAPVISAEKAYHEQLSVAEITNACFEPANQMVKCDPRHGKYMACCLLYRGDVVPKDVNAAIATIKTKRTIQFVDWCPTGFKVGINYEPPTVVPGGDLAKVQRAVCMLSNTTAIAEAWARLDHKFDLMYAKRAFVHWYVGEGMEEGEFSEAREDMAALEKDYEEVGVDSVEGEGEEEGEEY

Question: `COc1ccc(C[C@H]2NC(=O)/C=C/C[C@@H]([C@H](C)[C@H]3O[C@@H]3c3ccccc3)OC(=O)[C@H](CC(C)C)OC(=O)[C@H](C)CNC2=O)cc1Cl` [CRYPTOPHYCIN A] was tested. Which ED50 [1] did it give?
Answer: 3400 nM

Question: And the pEC50 (NCI/ADR-RES)?
Answer: 10.74

Question: And the pEC50 (MCF7)?
Answer: 11.05

Question: Which ED50 [1] does the source give for `CC(C)C[C@@H]1OC(=O)CCNC(=O)[C@@H](Cc2ccccc2)NC(=O)/C=C/C[C@@H]([C@H](C)[C@H]2O[C@@H]2c2ccccc2)OC1=O` here?
Answer: 13100 nM

Question: And the pEC50 (NCI/ADR-RES)?
Answer: 8.80

Question: What about the pEC50 (MCF7) of the same molecule?
Answer: 9.47

Question: `CC(C)C[C@@H]1OC(=O)CCNC(=O)[C@@H](Cc2ccc(Cl)c(Cl)c2)NC(=O)/C=C/C[C@@H]([C@H](C)[C@H]2O[C@@H]2c2ccccc2)OC1=O` was tested. Which ED50 [1] did it give?
Answer: 12600 nM

Question: And the pEC50 (NCI/ADR-RES)?
Answer: 8.47

Question: And the pEC50 (MCF7)?
Answer: 10.10

Question: With `CC(C)C[C@@H]1OC(=O)CCNC(=O)[C@@H](Cc2cccc(Cl)c2)NC(=O)/C=C/C[C@@H]([C@H](C)[C@H]2O[C@@H]2c2ccccc2)OC1=O` as the molecule, how does the ED50 [1] read?
Answer: 7200 nM

Question: And the pEC50 (NCI/ADR-RES)?
Answer: 9.24

Question: And the pEC50 (MCF7)?
Answer: 10.30

Question: What does the source list for `CC(C)C[C@@H]1OC(=O)CCNC(=O)[C@@H](Cc2ccc(Cl)cc2)NC(=O)/C=C/C[C@@H]([C@H](C)[C@H]2O[C@@H]2c2ccccc2)OC1=O`?
Answer: ED50 [1]: 12500 nM; pEC50 (NCI/ADR-RES): 9.18; pEC50 (MCF7): 9.92

Question: `COc1ccc(C[C@H]2NC(=O)/C=C/C[C@@H]([C@H](C)[C@H]3O[C@@H]3c3ccccc3)OC(=O)[C@H](CC(C)C)OC(=O)CCNC2=O)cc1` [ARENASTATIN A] was tested. Which pEC50 (CCRF-CEM) did it give?
Answer: 9.74

Question: And the ED50 [1]?
Answer: 15800 nM

Question: What about the pEC50 (NCI/ADR-RES) of the same molecule?
Answer: 9.60

Question: What about the pEC50 (MCF7) of the same molecule?
Answer: 9.89

Question: And the pEC50 (KB)?
Answer: 11.30
